Key:
[1] = test system: Caco-2 monolayers; assay: Caco-2 permeability study; format: in vitro ADME
[2] = test system: H1650 cancer stem cell xenograft tumor; format: in vivo; settings: 20 mg/kg oral gavage
[3] = test system: NF-КB; assay: Western blot of tumor lysates: NF-КB; format: in vivo, Nu/nu mice
Summary of the method: (§1)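 Nu/nu mice bearing H1650 cancer-stem-cell tumours got vehicle or test compound by oral gavage, solution or self-emulsified form, 20 mg/kg (solution every other day). Tumour nodules were lysed in RIPA pH 8.0 with protease inhibitor; 50 µg protein (BCA) on 10% SDS-PAGE, nitrocellulose, 5% milk/TBST block, antibodies 1:1000, HRP secondary. Signal normalised to β-actin; three replicates, mean ± SEM, one-way ANOVA with Tukey test.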

[4] = test system: SOX2; assay: Western blot of tumor lysates: SOX2; format: in vivo, Nu/nu mice
Summary of the method: as §1

[5] = test system: lung tumor tissue; assay: Hematoxylin and eosin staining of lung tumor tissue; format: in vivo, Nu/nu mice
[6] = In vitro release study; format: physicochemical; settings: in 24 h, distilled water, 37 °C, 50 rpm
Summary of the method: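 Test formulation equivalent to 2 mg drug stirred in USP apparatus II with 200 ml distilled water, […], paddle 50 rpm. At set intervals, 1 ml aliquots were withdrawn, filtered and assayed by HPLC, with fresh medium replaced each time.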

[7] = test system: Bcl-2; assay: Western blot of tumor lysates: Bcl-2; format: in vivo, Nu/nu mice; settings: densitometry
Summary of the method: as §1

[8] = Pharmacokinetics / bioavailability in dogs; format: in vivo
[9] = test system: H1650 cancer stem cell orthotopic lung tumor; format: in vivo; settings: 20 mg/kg oral gavage, 30 days treatment
[10] = test system: Nanog; assay: Western blot of tumor lysates: Nanog; format: in vivo, Nu/nu mice
[11] = mouse, in vivo, cited from earlier work
[12] = test system: CSCs; settings: cited from earlier work
[13] = test system: CSCs; settings: cited from earlier work; remark: listed apart in the source
[14] = i.v. bolus 0.5 mg/kg, two-compartment model

3, 3-Diindolylmethane-14 [DIM-14]
average Peff, A–B ([1]; Caco-2, donor pH 6.5, acceptor pH 7.4): approximately 0.26 ± 0.05 × 10^−6 cm/s
average Peff, B–A ([1]; Caco-2, secretory direction): 0.41 ± 0.09 × 10^−6 cm/s
decrease in average number of tumor nodules versus control [2]: 29%
decrease in lung tumor volumes [2]: 29%
decrease in lung tumor weights versus vehicle control [2]: 30%
expression of NF-КB [3]: significantly down regulated
reduction of relative SOX2 expression versus untreated control [4]: 1.9 fold
histological examination of lungs and tracheobronchial epithelium ([5]; all groups): no signs of inflammation or edema
tumor microvessels (H & E histology) ([5]; treated tumors versus untreated mice): only occasional, isolated microvessels
drug release [6]: ~ 10%
reduction of β-actin relative Bcl-2 expression versus untreated control tumors [7]: 1.8 fold
Volume of distribution (Vd) ([8]; i.v. bolus 0.5 mg/kg): 0.321 L/kg
Volume of distribution at steady state (Vdss) ([8]; i.v. bolus 0.5 mg/kg): 0.319 L/kg
K10 (elimination from central compartment) [8, 14]: 0.003 L/h
K21 (peripheral to central compartment) [8, 14]: 0.15 L/h
absolute oral bioavailability ([8]; oral 3.33 mg/kg): < 10%
decrease in average number of tumor nodules versus control [9]: 22%
decrease in lung tumor volumes [9]: 34%
decrease in lung tumor weights versus vehicle control [9]: 24%
decrease of relative Nanog expression versus untreated control [10]: 2.4 fold

COc1ccc(C(c2c[nH]c3ccccc23)c2c[nH]c3ccccc23)cc1 [DIM-5]
Oral bioavaibility [11]: 39%

Oc1ccc(C(c2c[nH]c3ccccc23)c2c[nH]c3ccccc23)cc1 [DIM-8]
time to reach Cmax (Tmax) ([11]; po): about 60 min
Oral bioavaibility [11]: 6%

Clc1ccc(C(c2c[nH]c3ccccc23)c2c[nH]c3ccccc23)cc1 [DIM-12]
Oral bioavaibility [11]: 42%

CN(C)C(=N)N=C(N)N [Metformin]
concentrations at which it works against CSCs [12]: 100 to 300 µM

CC[C@@H](C(=O)[C@@H](C)[C@@H](O)[C@H](C)[C@@H]1O[C@@H]([C@@H](CC)C(=O)O)CC[C@@H]1C)[C@H]1O[C@]2(C=C[C@@H](O)[C@]3(CC[C@@](C)([C@H]4CC[C@](O)(CC)[C@H](C)O4)O3)O2)[C@H](C)C[C@@H]1C [salinomycin]
reduction of the proportion of CSCs relative to paclitaxel [13]: more than 100 fold

Lucifer Yellow [reference compound]
mean permeability of paracellular control ([1]; Caco-2): < 1.5e-07 cm/s

— publication PMC5645071 (Journal of controlled release : official journal of the …, 2015)
